Experimental data reported in ChEMBL document CHEMBL1155453, “Spirotetrahydro beta-carbolines (spiroindolones): a new class of potent and orally efficacious compounds for the treatment of malaria” (J Med Chem, 2010).
Converted amounts (≈) assume the structure as drawn. Blank lines part the entries; values can stand above or below the molecule they belong to.

How the values were obtained:
[1] = test system: Plasmodium falciparum; test: Antimalarial activity against drug-sensitive Plasmodium falciparum NF54 infected in human erythrocytes after 48 hrs by [3H]hypoxanthine assay; format: functional, organism-based
[2] = test system: Plasmodium berghei; test: Antimalarial activity against Plasmodium berghei ANKA infected in NMRI mice (Mus musculus) assessed as host survival time at 10 mg/kg, perorally administered once daily for 3 days (reference value: 6 to 7 days); format: functional; details: route oral
[3] = test system: Plasmodium berghei; test: Antimalarial activity against Plasmodium berghei ANKA infected in NMRI mice (Mus musculus) assessed as host survival time at 100 mg/kg, perorally administered as single dose (reference value: 6 to 7 days); format: functional; details: route oral
[4] = test system: Plasmodium berghei; test: Antimalarial activity against Plasmodium berghei ANKA infected in NMRI mice (Mus musculus) assessed as host survival time at 30 mg/kg, perorally administered once daily for 3 days (reference value: 6 to 7 days); format: functional; details: route oral
[5] = test system: Plasmodium berghei; test: Antimalarial activity against Plasmodium berghei ANKA infected in NMRI mice (Mus musculus) assessed as reduction in parasitaemia at 10 mg/kg, perorally administered once daily for 3 days; format: functional; parameters: scale not given: the % may be the effect or the level left; details: route oral
Outline: (§1)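 P. berghei-infected mice, 5 per group, given compound orally in 10% ethanol, 30% PEG400, 6% vitamin E TPGS, as a single dose or daily for three days. Parasitemia is measured on day three and reported as percent reduction (activity).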

[6] = test system: Plasmodium berghei; test: Antimalarial activity against Plasmodium berghei ANKA infected in NMRI mice (Mus musculus) assessed as host survival time at 30 mg/kg, perorally administered as single dose (reference value: 6 to 7 days); format: functional; details: route oral
[7] = test system: Plasmodium berghei; test: Antimalarial activity against Plasmodium berghei ANKA infected in NMRI mice (Mus musculus) assessed as reduction in parasitaemia at 30 mg/kg, perorally administered once daily for 3 days; format: functional; parameters: scale not given: the % may be the effect or the level left; details: route oral; outline: as §1
[8] = test system: Plasmodium berghei; test: Antimalarial activity against Plasmodium berghei ANKA infected in NMRI mice (Mus musculus) assessed as reduction in parasitaemia at 30 mg/kg, perorally administered as single dose; format: functional; parameters: scale not given: the % may be the effect or the level left; details: route oral; outline: as §1
[9] = test system: Plasmodium berghei; test: Antimalarial activity against Plasmodium berghei ANKA infected in NMRI mice (Mus musculus) assessed as reduction in parasitaemia at 100 mg/kg, perorally administered as single dose; format: functional; parameters: scale not given: the % may be the effect or the level left; details: route oral; outline: as §1
[10] = test system: Plasmodium falciparum; test: Antimalarial activity against chloroquine-resistant Plasmodium falciparum K1 infected in human erythrocytes after 48 hrs by [3H]hypoxanthine assay; format: functional, organism-based
[11] = target: Cytochrome P450 3A4 (Homo sapiens, UniProt P08684); test: Inhibition of CYP3A4 in human liver microsome by LC-MS/MS analysis; format: ADME, microsomes
Chain of Cytochrome P450 3A4 (P08684 whole entry): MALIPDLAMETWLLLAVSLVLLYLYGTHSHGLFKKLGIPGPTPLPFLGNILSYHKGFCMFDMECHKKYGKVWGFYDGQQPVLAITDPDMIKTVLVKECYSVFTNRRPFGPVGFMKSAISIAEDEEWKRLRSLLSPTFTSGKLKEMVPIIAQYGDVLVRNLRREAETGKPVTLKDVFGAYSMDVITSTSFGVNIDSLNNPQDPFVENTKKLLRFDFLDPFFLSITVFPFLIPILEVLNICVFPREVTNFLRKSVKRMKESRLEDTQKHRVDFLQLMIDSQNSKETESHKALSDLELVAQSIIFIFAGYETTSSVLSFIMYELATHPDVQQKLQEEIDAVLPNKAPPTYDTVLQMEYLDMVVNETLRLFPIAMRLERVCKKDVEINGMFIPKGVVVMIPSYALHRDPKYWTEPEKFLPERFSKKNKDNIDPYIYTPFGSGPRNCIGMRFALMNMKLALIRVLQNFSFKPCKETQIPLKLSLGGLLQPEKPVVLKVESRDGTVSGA

[12] = target: Cytochrome P450 2D6 (Homo sapiens, UniProt P10635); test: Inhibition of CYP2D6 in human liver microsome by LC-MS/MS analysis; format: ADME, microsomes
Chain of Cytochrome P450 2D6 (P10635 whole entry): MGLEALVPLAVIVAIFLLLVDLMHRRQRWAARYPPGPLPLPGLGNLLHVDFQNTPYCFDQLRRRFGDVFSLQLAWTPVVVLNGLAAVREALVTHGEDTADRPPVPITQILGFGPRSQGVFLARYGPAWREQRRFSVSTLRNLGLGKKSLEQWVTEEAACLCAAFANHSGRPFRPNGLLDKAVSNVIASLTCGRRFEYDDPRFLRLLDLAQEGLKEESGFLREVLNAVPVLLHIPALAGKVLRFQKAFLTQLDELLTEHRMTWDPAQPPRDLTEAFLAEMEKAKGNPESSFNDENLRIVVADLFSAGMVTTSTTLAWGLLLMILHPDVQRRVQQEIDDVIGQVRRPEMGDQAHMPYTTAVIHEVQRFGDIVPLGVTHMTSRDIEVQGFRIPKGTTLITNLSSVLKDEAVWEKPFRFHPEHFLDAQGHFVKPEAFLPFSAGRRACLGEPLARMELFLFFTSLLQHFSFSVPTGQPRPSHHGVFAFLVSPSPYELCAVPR

[13] = target: Cytochrome P450 2C9 (Homo sapiens, UniProt P11712); test: Inhibition of CYP2C9 in human liver microsome by LC-MS/MS analysis; format: ADME, microsomes
Chain of Cytochrome P450 2C9 (P11712 whole entry): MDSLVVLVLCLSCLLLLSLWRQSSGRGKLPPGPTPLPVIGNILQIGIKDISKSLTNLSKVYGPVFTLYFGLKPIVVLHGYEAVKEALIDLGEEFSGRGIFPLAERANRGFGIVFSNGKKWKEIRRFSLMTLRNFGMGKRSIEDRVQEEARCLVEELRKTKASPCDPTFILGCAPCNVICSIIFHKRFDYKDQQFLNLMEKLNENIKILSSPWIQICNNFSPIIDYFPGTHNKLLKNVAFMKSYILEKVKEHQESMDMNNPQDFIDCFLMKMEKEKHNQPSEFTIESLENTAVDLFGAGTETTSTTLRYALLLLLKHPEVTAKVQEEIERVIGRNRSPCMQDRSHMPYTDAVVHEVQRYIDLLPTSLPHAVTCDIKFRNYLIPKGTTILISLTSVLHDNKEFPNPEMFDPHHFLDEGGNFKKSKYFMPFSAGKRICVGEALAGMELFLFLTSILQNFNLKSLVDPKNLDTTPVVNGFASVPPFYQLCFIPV

[14] = Clearance in mouse at 5 mg/kg, iv; format: ADME, organism-based; parameters: dose 5 mg/kg, route intravenous; details: in vivo
[15] = Solubility at pH 6.8; format: physicochemical; details: buffer
[16] = Lipophilicity, log P of the compound; format: physicochemical; details: octanol/water
[17] = target: Voltage-gated inwardly rectifying potassium channel KCNH2 (Homo sapiens, UniProt Q12809); test: Binding affinity to human ERG
Chain of Voltage-gated inwardly rectifying potassium channel KCNH2 (Q12809 whole entry): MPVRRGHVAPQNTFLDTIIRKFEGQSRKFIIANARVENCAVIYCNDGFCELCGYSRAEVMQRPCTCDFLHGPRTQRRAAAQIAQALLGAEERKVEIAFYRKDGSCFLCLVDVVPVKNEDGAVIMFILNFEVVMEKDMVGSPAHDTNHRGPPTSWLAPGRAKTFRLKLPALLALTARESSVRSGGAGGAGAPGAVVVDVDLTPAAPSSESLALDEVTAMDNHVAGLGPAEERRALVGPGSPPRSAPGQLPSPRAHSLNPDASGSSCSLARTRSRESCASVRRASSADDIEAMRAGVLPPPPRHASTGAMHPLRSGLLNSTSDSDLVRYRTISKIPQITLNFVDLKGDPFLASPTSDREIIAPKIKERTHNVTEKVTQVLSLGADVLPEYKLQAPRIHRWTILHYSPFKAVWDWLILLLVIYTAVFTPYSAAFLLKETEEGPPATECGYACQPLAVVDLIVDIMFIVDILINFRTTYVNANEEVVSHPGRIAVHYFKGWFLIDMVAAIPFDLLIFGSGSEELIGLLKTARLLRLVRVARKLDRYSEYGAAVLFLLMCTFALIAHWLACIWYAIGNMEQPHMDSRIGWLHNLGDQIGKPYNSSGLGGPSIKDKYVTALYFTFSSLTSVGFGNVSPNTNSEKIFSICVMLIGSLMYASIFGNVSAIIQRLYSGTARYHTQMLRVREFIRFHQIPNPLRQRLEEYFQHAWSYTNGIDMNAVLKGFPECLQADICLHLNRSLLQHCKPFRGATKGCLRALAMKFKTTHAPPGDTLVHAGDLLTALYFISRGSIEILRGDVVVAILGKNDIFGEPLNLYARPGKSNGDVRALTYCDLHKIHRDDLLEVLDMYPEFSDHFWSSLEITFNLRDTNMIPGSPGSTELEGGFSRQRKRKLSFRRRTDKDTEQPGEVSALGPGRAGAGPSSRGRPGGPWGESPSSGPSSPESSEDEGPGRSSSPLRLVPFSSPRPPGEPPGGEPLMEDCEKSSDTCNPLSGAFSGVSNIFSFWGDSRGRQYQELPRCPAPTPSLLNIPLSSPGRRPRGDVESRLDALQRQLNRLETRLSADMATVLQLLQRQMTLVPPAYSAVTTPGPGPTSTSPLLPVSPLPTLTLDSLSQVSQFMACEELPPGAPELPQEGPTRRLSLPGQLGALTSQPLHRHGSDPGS

[18] = test system: Mus musculus; test: Oral bioavailability in mouse at 25 mg/kg; format: ADME, organism-based; details: in vivo
Outline: (§2)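 Mouse pharmacokinetics. Plasma drug concentration was followed over time. Derived values: Cmax, Tmax, AUC extrapolated to infinity, terminal half-life, and oral bioavailability (F) from the oral and iv exposures.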

[19] = AUC (infinity) in mouse at 25 mg/kg, po; format: ADME, organism-based; parameters: time infinity, dose 25 mg/kg, route oral; details: plasma; outline: as §2
[20] = Volume of distribution at steady state in mouse at 5 mg/kg, iv; details: in vivo, read-out: Vdss
[21] = Half life in mouse at 5 mg/kg, iv; details: in vivo
[22] = Clearance in mouse at 5 mg/kg, iv; details: in vivo
[23] = Half life in mouse at 25 mg/kg, po; format: ADME, organism-based; parameters: dose 25 mg/kg, route oral; details: in vivo; outline: as §2
[24] = Cmax in mouse at 25 mg/kg, po; format: ADME, organism-based; parameters: dose 25 mg/kg, route oral; details: in vivo; outline: as §2
[25] = Tmax in mouse at 25 mg/kg, po; format: ADME, organism-based; parameters: dose 25 mg/kg, route oral; details: in vivo; outline: as §2

Structure (SMILES): C[C@@H]1CCc2c([nH]c3ccccc23)[C@]2(N1)C(=O)Nc1ccc(Br)cc12
IC50 [1]: > 5000 nM

Structure (SMILES): C[C@H]1[C@H](OC(=O)CCC(=O)O)O[C@@H]2O[C@@]3(C)CC[C@H]4[C@H](C)CC[C@@H]1[C@@]24OO3 [ARTESUNATE]
Survival [2]: 8.1 days
Survival [3]: 7 days
Survival [4]: 12.2 days
Activity [5]: 96%
Survival [6]: 5.8 days
Activity [7]: 99%
Activity [8]: 95.6%
Activity [9]: 98%

Structure (SMILES): CC1(C)Cc2c([nH]c3ccccc23)C2(N1)C(=O)Nc1ccc(Cl)cc12 (stereo not given)
IC50 [10]: 819 nM
IC50 [1]: 857 nM

Structure (SMILES): O=C1Nc2ccc(Cl)cc2C12NCCCc1c2[nH]c2ccccc12 (stereo not given)
IC50 [10]: 83 nM
IC50 [1]: 86 nM

Structure (SMILES): CCN(CC)CCCC(C)Nc1ccnc2cc(Cl)ccc12 (stereo not given) [CHLOROQUINE]
Survival [2]: 13.6 days
Survival [3]: 12.5 days
Survival [4]: 14.3 days
Activity [5]: 99.8%
Survival [6]: 9 days
Activity [7]: 99.8%
Activity [8]: 99.5%
Activity [9]: 99.6%

Structure (SMILES): CC1CCc2c([nH]c3ccccc23)C2(N1)C(=O)Nc1ccc(Br)cc12 (stereo not given) [SPIROAZEPINEINDOLE]
IC50 [1]: 90 nM

Structure (SMILES): O=C1Nc2ccc(Cl)cc2C12NCCc1c2[nH]c2ccccc12 (stereo not given)
IC50 [10]: 104 nM
IC50 [1]: 126 nM

Structure (SMILES): O=C1Nc2ccc(Cl)cc2C12NCCCCc1c2[nH]c2ccccc12 (stereo not given)
IC50 [10]: > 5000 nM
IC50 [1]: > 5000 nM

IC50 [11]: Not Active
IC50 [12]: Not Active
IC50 [13]: > 10000 nM
IC50 [1]: 182 nM
Structure (SMILES): C[C@@H]1Cc2c([nH]c3ccc(F)cc23)[C@]2(N1)C(=O)Nc1ccc(Cl)cc12

clearance [14]: 24 mL/min/kg
solubility [15]: 140 µg/mL (≈ 393 µM)
IC50 [11]: Not Active
IC50 [12]: Not Active
logP [16]: 3.6
IC50 [13]: 1720 nM
IC50 [1]: 3 nM
Structure (SMILES): C[C@H]1Cc2c([nH]c3ccc(F)cc23)[C@@]2(N1)C(=O)Nc1ccc(Cl)cc12

solubility [15]: 79 µg/mL (≈ 199 µM)
logP [16]: 3.9
Structure (SMILES): C[C@H]1CCc2c([nH]c3ccccc23)[C@@]2(N1)C(=O)Nc1ccc(Br)cc12

IC50 [1]: 84 nM
Structure (SMILES): CC1CCc2c([nH]c3ccccc23)C2(N1)C(=O)Nc1ccc(Cl)cc12 (stereo not given)

IC50 [11]: Not Active
IC50 [12]: Not Active
IC50 [13]: 5420 nM
Structure (SMILES): C[C@H]1Cc2c([nH]c3cc(Cl)c(F)cc23)[C@@]2(N1)C(=O)Nc1ccc(Cl)cc12 [CIPARGAMIN]

clearance [14]: 4.14 mL/min/kg
IC50 [11]: Not Active
IC50 [12]: Not Active
IC50 [13]: > 10000 nM
IC50 [1]: 83 nM
Structure (SMILES): C[C@@H]1Cc2c([nH]c3cc(F)c(F)cc23)[C@]2(N1)C(=O)Nc1ccc(Cl)cc12

clearance [14]: 60.1 mL/min/kg
solubility [15]: 8 µg/mL (≈ 21.5 µM)
IC50 [11]: Not Active
IC50 [12]: Not Active
logP [16]: 4.8
IC50 [13]: 4110 nM
IC50 [1]: 4 nM
Structure (SMILES): C[C@H]1Cc2c([nH]c3cc(Cl)ccc23)[C@@]2(N1)C(=O)Nc1ccc(Cl)cc12
IC50 [17]: > 30000 nM

IC50 [11]: Not Active
IC50 [12]: Not Active
IC50 [13]: > 10000 nM
IC50 [1]: 116 nM
Structure (SMILES): C[C@@H]1Cc2c([nH]c3cc(Cl)ccc23)[C@]2(N1)C(=O)Nc1ccc(Cl)cc12

Structure (SMILES): C[C@@H]1Cc2c([nH]c3cc(Cl)c(F)cc23)[C@]2(N1)C(=O)Nc1ccc(Cl)cc12
clearance [14]: 2.58 mL/min/kg
IC50 [11]: Not Active
IC50 [12]: Not Active
IC50 [13]: > 10000 nM
IC50 [1]: 77 nM

Structure (SMILES): C[C@H]1Cc2c([nH]c3cc(F)c(F)cc23)[C@@]2(N1)C(=O)Nc1ccc(Cl)cc12
clearance [14]: 8.53 mL/min/kg
Survival [2]: 17.2 days
F [18]: 53%
solubility [15]: 170 µg/mL (≈ 455 µM)
IC50 [11]: Not Active
AUC(0-inf) [19]: 71.4 µM·h
Survival [3]: 13 days
Survival [4]: 29.4 days
Vd [20]: 1.6 L/kg
Survival [6]: 12 days
half-life [21]: 2.94 h
IC50 [17]: > 30000 nM
IC50 [12]: Not Active
logP [16]: 4
clearance [22]: 8.53 mL/min/kg
half-life [23]: 3.18 h
Cmax [24]: 8.32 µM
IC50 [13]: 7350 nM
Tmax [25]: 2 h
IC50 [1]: 0.2 nM
